Data: ChEMBL document CHEMBL2046351, “Discovery of cyclic sulfone hydroxyethylamines as potent and selective β-site APP-cleaving enzyme 1 (BACE1) inhibitors: structure-based design and in vivo reduction of amyloid β-peptides” (J Med Chem, 2012)

How the values were obtained:
[1] = Half life in C57BL/6 mouse at 2 umol/kg, iv dosed in N-methyl pyrrolidone/blank plasma (10:90 v/v) by LC/MS/MS analysis; assay type: ADME, organism-based
Outline: (§1)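 Male C57BL/6 mice, saphenous vein injection under light anesthesia, 5 mL/kg. Blood at 5, 30 min and 1, 2, 4, 6, 8 h; brain at 5 min, 1, 4, 8 h; n = 3/time. LC-MS/MS after acetonitrile precipitation (brain water-homogenized). Noncompartmental analysis, 1/Y weighting, terminal slope from ≥3 points.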

[2] = AUC (0 to infinity) in C57BL/6 mouse at 2 umol/kg, iv dosed in N-methyl pyrrolidone/blank plasma (10:90 v/v) by LC/MS/MS analysis; assay type: ADME, organism-based; design: dose 2 umol/kg, time infinity, route intravenous
Outline: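 Male C57BL/6 mice got a single injection into the saphenous vein under light anaesthesia at 5 mL/kg. Blood was taken at 5 and 30 min and 1, 2, 4, 6 and 8 h (n = 3 per time). Blood was extracted by acetonitrile precipitation and quantified by LC-MS/MS against a weighted linear calibration. AUC came from noncompartmental analysis with 1/Y weighting.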

[3] = Drug uptake in C57BL/6 mouse blood at 6 umol/kg, po dosed in HS15/propylenglycol/citrate buffer, pH 4.75, 50 mM (10/5/85, v/v/v) measured 4 hrs post dosing by LC/MS/MS analysis; assay type: ADME, organism-based; settings: read-out: Drug uptake
Outline: (§2)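 Male C57BL/6 mice dosed by oral gavage, 10 mL/kg. Blood sampled 0.25, 0.5, 1, 2, 4, 6 h; brain at 1 and/or 4 h; n = 3 per time. Blood acetonitrile-precipitated, brain water-homogenized then precipitated; LC-MS/MS with weighted linear calibration.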

[4] = Oral bioavailability in C57BL/6 mouse at 6 umol/kg dosed in HS15/propylenglycol/citrate buffer, pH 4.75, 50 mM (10/5/85, v/v/v) by LC/MS/MS analysis; assay type: ADME, organism-based; settings: in vivo
Outline: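 Oral gavage (10 mL/kg) to male C57BL/6 mice with iv reference segment (2 μmol/kg, NMP/blank plasma 10:90). Noncompartmental analysis of LC-MS/MS blood profiles, 1/Y weighting; %F = dose-normalized oral AUC / dose-normalized iv AUC × 100, assuming linear pharmacokinetics between doses.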

[5] = system: MDR1 (human); assay: Apparent permeability across MDCK cells expressing human MDR1 at 5 uM after 2 hrs by LC-MS analysis; assay type: ADME, cell-based, Canis lupus familiaris; settings: dog
Outline: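 MDCK cells retrovirally transduced with human MDR1, seeded on transwells ≥3 days; bidirectional transport at 5 μM, 2 h, 37 °C, LC/MS quantitation. Papp = (dQ/dt)/(A·C0), A 0.11 cm2; ER = Papp B>A / Papp A>B. Means of at least three experiments.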

[6] = Ratio of drug uptake in brain to blood in C57BL/6 mouse at 60 umol/kg, po dosed in HS15/propylenglycol/citrate buffer, pH 4.75, 50 mM (10/5/85, v/v/v) measured 1 hr post dosing by LC/MS/MS analysis; assay type: ADME, organism-based
Outline: (§3)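 Male C57BL/6 mice received the dose by oral gavage at 10 mL/kg. Blood and brain were collected at 1 and/or 4 h postdose. Brain was homogenised in water, and both matrices were extracted by acetonitrile precipitation and quantified by LC-MS/MS. The ratio is mean brain (nmol/g) over mean blood (nmol/mL) concentration, n = 3.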

[7] = AUC (0 to infinity) in C57BL/6 mouse at 6 umol/kg, po dosed in HS15/propylenglycol/citrate buffer, pH 4.75, 50 mM (10/5/85, v/v/v) by LC/MS/MS analysis; assay type: ADME, organism-based; design: dose 6 umol/kg, time infinity, route oral; settings: plasma
Outline: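 Male C57BL/6 mice were dosed by oral gavage at 10 mL/kg. Blood was sampled at 0.25, 0.5, 1, 2, 4 and 6 h postdose, extracted by acetonitrile precipitation and quantified by LC-MS/MS (typical LLOQ 0.4 ng/mL). AUCinf was obtained by noncompartmental analysis of concentration–time profiles, weighting 1/Y, with at least three terminal log-linear points.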

[8] = system: Mus musculus; assay: Antialzheimer activity in APP51/16 transgenic mouse expressing human APP51/16Npa and mouse Thy1 assessed as reduction in brain C99 level reduction at 180 umol/kg, po measured 4 hrs post dosing; assay type: functional; design: scale not given: the % may be the effect or the level left
Outline: (§4)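 Hemizygous APP51/16 mice (human APP751 wild-type under murine Thy-1 cassette, C57BL/6 background) gavaged (10 mL/kg), decapitated at 4 h. Forebrain homogenized in TBS with protease inhibitors, 1% TX-100 extract, spun 100000 rpm 30 min 4 °C. Aβ40 by 6E10 electrochemiluminescence immunoassay against spiked nontransgenic extract standards; C99 by APP-C8 western blot, densitometry. Two-tailed Student's t test versus vehicle.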

[9] = Volume of distribution at steady state in C57BL/6 mouse at 2 umol/kg, iv dosed in N-methyl pyrrolidone/blank plasma (10:90 v/v) by LC/MS/MS analysis; assay type: ADME, organism-based; settings: read-out: Vdss; outline: as §1
[10] = Blood clearance in C57BL/6 mouse at 2 umol/kg, iv dosed in N-methyl pyrrolidone/blank plasma (10:90 v/v) by LC/MS/MS analysis; assay type: ADME, organism-based; outline: as §1
[11] = Ratio of drug uptake in brain to blood in C57BL/6 mouse at 60 umol/kg, po dosed in HS15/propylenglycol/citrate buffer, pH 4.75, 50 mM (10/5/85, v/v/v) measured 4 hrs post dosing by LC/MS/MS analysis; assay type: ADME, organism-based; outline: as §3
[12] = system: Brain; assay: Drug uptake in APP51/16 transgenic mouse brain at 180 umol/kg, po measured 4 hrs post dosing by LC/MS/MS analysis; assay type: ADME, organism-based; settings: in vivo
Outline: (§5)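 APP51/16 transgenic mice given oral gavage (10 mL/kg); blood and forebrain taken at 4 h postdose. Blood extracted by acetonitrile precipitation; brain homogenized in water, then acetonitrile-precipitated. LC-MS/MS quantitation against weighted linear calibration of analyte/internal standard area ratio.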

[13] = Drug uptake in APP51/16 transgenic mouse blood at 180 umol/kg, po measured 4 hrs post dosing by LC/MS/MS analysis; assay type: ADME, organism-based; settings: read-out: Drug uptake; outline: as §5
[14] = system: Mus musculus; assay: Antialzheimer activity in APP51/16 transgenic mouse expressing human APP51/16Npa and mouse Thy1 assessed as reduction in amyloid beta (1 to 40) reduction at 180 umol/kg, po measured 4 hrs post dosing; assay type: functional; design: scale not given: the % may be the effect or the level left; outline: as §4
[15] = Ratio of drug uptake in brain to blood in C57BL/6 mouse at 6 umol/kg, po dosed in carboxymethyl cellulose 0.5% w/v in water/Tween 80 (99.5/0.5, v/v) measured 1 hr post dosing by LC/MS/MS analysis; assay type: ADME, organism-based; outline: as §2
[16] = system: Brain; assay: Drug uptake in C57BL/6 mouse brain at 2 umol/kg, iv dosed in N-methyl pyrrolidone/blank plasma (10:90 v/v) measured 1 hr post dosing by LC/MS/MS analysis; assay type: ADME, organism-based; settings: in vivo; outline: as §1
[17] = system: Brain; assay: Drug uptake in C57BL/6 mouse brain at 6 umol/kg, po dosed in carboxymethyl cellulose 0.5% w/v in water/Tween 80 (99.5/0.5, v/v) measured 4 hrs post dosing by LC/MS/MS analysis; assay type: ADME, organism-based; settings: in vivo; outline: as §2
[18] = system: Brain; assay: Drug uptake in C57BL/6 mouse brain at 60 umol/kg, po dosed in carboxymethyl cellulose 0.5% w/v in water/Tween 80 (99.5/0.5, v/v) measured 4 hrs post dosing by LC/MS/MS analysis; assay type: ADME, organism-based; settings: in vivo; outline: as §2

half-life [1] [h]	AUC(0-inf) [2] [µM·h]	concentration at 4 h [3] [µM]	bioavailability [4] [%]	Papp at 2 h, 5 µM [5] [×10⁻⁶ cm/s]	Kp at 1 h [6]	AUC(0-inf) [7] [µM·h]	Vd [9] [L/kg]	clearance [10] [mL/min/kg]	Kp at 4 h [11]	Drug uptake [12] [nmol/g]	concentration at 4 h [13] [µM]	Kp at 1 h [15]	Drug uptake [16] [nmol/g]	Drug uptake [17] [nmol/g]	Drug uptake [18] [nmol/g]	SMILES	Activity [8] [%]	Activity [14] [%]
2.9	0.407	0.03	32	3	0.5	0.398	16.3	82	0.8	1.5	3.7	–	–	–	–	CC(C)(C)c1cccc(CN[C@H]2CS(=O)(=O)C[C@@H](Cc3cc(F)c(N)c(OC(C(F)(F)F)C(F)(F)F)c3)[C@@H]2O)c1	22	6
1.4	0.3	–	–	25	–	–	7.2	111	–	1.8	10.2	2.7	0.11	0.11	0.55	CC(C)(C)c1cccc(CN[C@H]2CS(=O)(=O)C[C@@H](Cc3cc(F)c(N)c(OCC(F)(F)F)c3)[C@@H]2O)c1	34	31
